Marks after values point to notes of the source that are not given here.
Experiments:
[1] = test system: TRH-R2; test: Signaling; assay type: cell-based; conditions: ratio of EC50 at TRH-R1 and TRH-R2
Summary of the method: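 HEK 293EM cells stably expressing TRH-R1 or TRH-R2 were co-transfected with CREB and a CREB-luciferase reporter by calcium phosphate. […] Lysates were read by luminescence (0.4 mM luciferin, 2 mM ATP, 10 s). EC50 (μM) was found at each subtype, mean ±SD, duplicates, three experiments.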

[2] = test system: TRH-R2; test: Receptor binding assay, competition with [3H][Nτ; conditions: ratio of Ki at TRH-R1 and TRH-R2; direction differs between compounds
[3] = biological target: T1, TRH-R1 (Mus musculus, UniProt P21761); test: Signaling; assay type: cell-based
T1 sequence (P21761 1-393): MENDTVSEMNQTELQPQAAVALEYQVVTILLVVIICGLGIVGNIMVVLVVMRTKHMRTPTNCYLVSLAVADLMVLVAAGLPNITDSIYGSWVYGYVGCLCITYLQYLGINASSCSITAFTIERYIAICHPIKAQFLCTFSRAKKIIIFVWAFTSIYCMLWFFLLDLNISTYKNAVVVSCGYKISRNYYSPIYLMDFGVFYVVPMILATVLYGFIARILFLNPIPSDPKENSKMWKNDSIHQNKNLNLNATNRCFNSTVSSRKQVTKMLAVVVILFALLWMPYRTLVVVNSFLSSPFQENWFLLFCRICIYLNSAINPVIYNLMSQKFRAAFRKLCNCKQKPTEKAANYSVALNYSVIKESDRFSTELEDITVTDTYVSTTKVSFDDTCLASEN
Summary of the method: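 HEK 293EM cells stably expressing TRH-R1, grown in DMEM with 10 % FBS and hygromycin, were seeded at 1.5 × 10^5 cells/well. After 16 h they were calcium-phosphate co-transfected with CREB and a CREB-driven luciferase reporter. Various concentrations of test compound were added in 1 % FBS medium for 6 h at 37 °C. Lysate luminescence was then read for 10 s, with 0.4 mM luciferin and 2 mM ATP. Data are from duplicates in three experiments.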

[4] = biological target: T1, TRH-R1; test: Receptor binding assay, competition with [3H][Nτ
[5] = test system: Swiss albino mice; test: Antagonism of pentobarbital-induced sleeping time; assay type: in vivo; conditions: 10 μmol kg^−1 i.v.; for Sleep Time: pentobarbital 50 mg kg^−1 i.p. 10 min later, mean ± SEM; for Decrease in Sleep Time: (1−S/C)×100 relative to control, negative = increase; for effect on pentobarbital-induced sleeping time (in words): compared with control group
[6] = test system: mice; test: Pentylenetetrazole; assay type: in vivo; conditions: 10 μmol kg^−1 i.v. 10 min prior to PTZ 65 mg kg^−1 i.p.; mean ± SEM
[7] = test system: mice; test: Maximal electric shock; assay type: in vivo; conditions: 10 μmol kg^−1 i.v. 10 min prior to MES 45 mA for 0.2 s; mean ± SEM
Summary of the method: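 Male Swiss albino mice (20–30 g, n = 6–8/group) received saline vehicle or test compound at 10 μmol kg−1 i.v. via the tail vein. MES (45 mA, corneal electrode, 0.2 s) was applied 10 min later, and the duration of tonic hind limb extension was recorded. Data were analysed by one-way ANOVA with Tukey test versus saline.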

Row | SMILES | EC50 [3] [µM] | Ki [4] [µM] | Sleep Time [5] | Decrease in Sleep Time [5] [%] | further results
1 | CCCc1nc(C[C@H](NC(=O)[C@@H]2CCC(=O)N2)C(=O)N2CCC[C@H]2C(N)=O)cn1C [Compd 10 a, L-pGlu-L-His(1-methyl-2-propyl)-L-ProNH2] | 0.29 | 0.32 | 41.7 ± 6.1 ^[b] min | 52.7 | Fold Selectivity (EC50) [1]: 11; Fold Selectivity (Ki) [2]: 1.9; effect on pentobarbital-induced sleeping time (in words) [5]: significant decrease in sleeping time
2 | CC(C)c1nc(C[C@H](NC(=O)[C@@H]2CCC(=O)N2)C(=O)N2CCC[C@H]2C(N)=O)cn1C [Compd 10 b, L-pGlu-L-His(1-methyl-2-isopropyl)-L-ProNH2] | > 50 | > 50 | 66.2 ± 9.8 min | 25.1 | effect on pentobarbital-induced sleeping time (in words) [5]: significant decrease in sleeping time
3 | Cn1cc(C[C@H](NC(=O)[C@@H]2CCC(=O)N2)C(=O)N2CCC[C@H]2C(N)=O)nc1C(C)(C)C [Compd 10 c, L-pGlu-L-His(1-methyl-2-tert-butyl)-L-ProNH2] | > 50 | > 50 | 59.6 ± 5.5 min | 32.5 | 
4 | CCCC1=NC=CC=CC=C2CN1C=C2C[C@H](NC(=O)[C@@H]1CCC(=O)N1)C(=O)N1CCC[C@H]1C(N)=O [Compd 10 h, L-pGlu-L-His(1-benzyl-2-propyl)-L-ProNH2] |  |  | 105.1 ± 5.76 min | −18.8 | effect on pentobarbital-induced sleeping time (in words) [5]: increased the sleeping time significantly
5 | NC(=O)[C@@H]1CCCN1C(=O)[C@H](CC1=CN2CC1=CC=CC=CC1CCCCN=C12)NC(=O)[C@@H]1CCC(=O)N1 (stereo partly drawn) [Compd 10 l, L-pGlu-L-His(1-benzyl-2-cyclopentyl)-L-ProNH2] |  |  | 163.3 ± 18.7 ^[b, ^c] min | −84.7 | effect on pentobarbital-induced sleeping time (in words) [5]: increased the sleeping time significantly
6 | CCCc1nc(C[C@H](NC(=O)[C@@H]2CCCC(=O)N2)C(=O)N2CCC[C@H]2C(N)=O)cn1C [Compd 16 h, L-pAad-L-His(1-methyl-2-propyl)-L-ProNH2] |  |  | 98.1 ± 9.4 min | −9.1 | 
7 | CC(C)c1nc(C[C@H](NC(=O)[C@@H]2CCCC(=O)N2)C(=O)N2CCC[C@H]2C(N)=O)cn1C [Compd 16 i, L-pAad-L-His(1-methyl-2-isopropyl)-L-ProNH2] |  |  | 124.3 ± 5.8 min | −38.2 | 
8 | Cn1cc(C[C@H](NC(=O)[C@@H]2CCCC(=O)N2)C(=O)N2CCC[C@H]2C(N)=O)nc1C(C)(C)C [Compd 16 j, L-pAad-L-His(1-methyl-2-tert-butyl)-L-Pro-NH2] | > 50 | > 50 | 93.1 ± 4.5 min | −3.6 | 
9 | CN1C=C(C[C@H](NC(=O)[C@@H]2CCCC(=O)N2)C(=O)N2CCC[C@H]2C(N)=O)C2CCCCN=C21 (stereo partly drawn) [Compd 16 k] |  |  | 108.1 ± 14.4 min | −20.2 | 
10 | CN1C=C(C[C@H](NC(=O)[C@@H]2CCCC(=O)N2)C(=O)N2CCC[C@H]2C(N)=O)C23CC4CC(CN=C12)CC(C4)C3 [Compd 16 m, L-pAad-L-His[1-methyl-2-(adamantan-1-yl)]-L-ProNH2] |  |  | 76.0 ± 10.9 min | 15.4 | 
11 | Cn1cnc(C[C@H](NC(=O)[C@@H]2CCC(=O)C2)C(=O)N2CCC[C@H]2C(N)=O)c1 [Compd 21 a, (1 R)-3-Ocp-L-His(1-methyl)-L-ProNH2] | 0.05 | 0.17 |  |  | PTZ: Clonic Convulsions Frequency [6]: 1.3 ± 0.33 min⁻¹; PTZ: Clonic Convulsions Onset [6]: 153 ± 7 ^*^, ^** s; Fold Selectivity (EC50) [1]: 24; Fold Selectivity (Ki) [2]: 10.6; decrease in binding affinity for TRH-R1 relative to TRH ([4]; Ki compared with TRH): 10 fold; MES: Hind Limb Extension Duration [7]: 10.0 ± 0.60 s
12 | CCn1cnc(C[C@H](NC(=O)[C@@H]2CCC(=O)C2)C(=O)N2CCC[C@H]2C(N)=O)c1 [Compd 21 b, (1R)-3-Ocp-L-His(1-ethyl)-L-ProNH2] | 0.14 | 0.1 |  |  | PTZ: Clonic Convulsions Frequency [6]: 1.3 ± 0.21 min⁻¹; PTZ: Clonic Convulsions Onset [6]: 149 ± 8 ^*^, ^** s; Fold Selectivity (EC50) [1]: 4.7; Fold Selectivity (Ki) [2]: 3.2; MES: Hind Limb Extension Duration [7]: 11.3 ± 1.4 s
13 | CCCn1cnc(C[C@H](NC(=O)[C@@H]2CCC(=O)C2)C(=O)N2CCC[C@H]2C(N)=O)c1 [Compd 21 c, (1R)-3-Ocp-L-His(1-propyl)-L-ProNH2] | 4.6 | 8.1 |  |  | PTZ: Clonic Convulsions Frequency [6]: 1.3 ± 0.21 min⁻¹; PTZ: Clonic Convulsions Onset [6]: 68 ± 3 s; Fold Selectivity (EC50) [1]: 4; Fold Selectivity (Ki) [2]: 1.5; MES: Hind Limb Extension Duration [7]: 12.3 ± 0.90 s
14 | CC(C)n1cnc(C[C@H](NC(=O)[C@@H]2CCC(=O)C2)C(=O)N2CCC[C@H]2C(N)=O)c1 [Compd 21 d, (1R)-3-Ocp-L-His(1-isopropyl)-L-ProNH2] | > 50 | > 50 | 123.2 ± 5.9 min | −36.8 | 
15 | CC(C)(C)C1=NC=CC=CC=C2CN1C=C2C[C@H](NC(=O)[C@@H]1CCC(=O)C1)C(=O)N1CCC[C@H]1C(N)=O [Compd 22 c, (1R)-3-Ocp-L-His(1-benzyl-2-tert-butyl)-L-ProNH2] |  |  | 91.6 ± 3.8 min | −1.9 | 
16 | NC(=O)[C@@H]1CCCN1C(=O)[C@H](CC1=CN2CC1=CC=CC=CC1CCN=C12)NC(=O)[C@@H]1CCC(=O)C1 (stereo partly drawn) [Compd 22 d, (1R)-3-Ocp-L-His(1-benzyl-2-cyclopropyl)-L-ProNH2] |  |  | 104.9 ± 5.5 min | −16.7 | 
17 | CCCc1nc(C[C@H](NC(=O)[C@@H]2CCC(=O)C2)C(=O)N2CCC[C@H]2C(N)=O)cn1C [Compd 22 h, (1R)-3-Ocp-L-His(1-methyl-2-propyl)-L-ProNH2] | > 50 | > 50 | 80.2 ± 2.4 min | 10.7 | 
18 | CC(C)c1nc(C[C@H](NC(=O)[C@@H]2CCC(=O)C2)C(=O)N2CCC[C@H]2C(N)=O)cn1C [Compd 22 i, (1R)-3-Ocp-L-His(1-methyl-2-isopropyl)-L-ProNH2] |  | > 50 | 39.8 ± 5.5 ^[b, ^c] min | 55.6 | 
19 | Cn1cc(C[C@H](NC(=O)[C@@H]2CCC(=O)C2)C(=O)N2CCC[C@H]2C(N)=O)nc1C(C)(C)C [Compd 22 j, (1R)-3-Ocp-L-His(1-methyl-2-tert-butyl)-L-ProNH2] |  |  | 89.8 ± 3.0 min | −0.01 | 
20 | CN1C=C(C[C@H](NC(=O)[C@@H]2CCC(=O)C2)C(=O)N2CCC[C@H]2C(N)=O)C2CCCCCN=C21 (stereo partly drawn) [Compd 22 k, (1R)-3-Ocp-L-His(1-methyl-2-cyclohexyl)-L-ProNH2] |  |  | 106.2 ± 3.0 min | −18.1 | 

— paper PMC3479646 (ChemMedChem, 2011)
